Data set [1] can be described thus: (§1) Inhibition of HIV1 Nucleocapsid protein (11 to 55 residues) assessed as reduction in NC-induced cTAR DNA destabilization by measuring intrinsic fluorescence using Alexa488-5'-cTAR-3'-Dabcyl oligonucleotide as substrate at 20 degree C incubated for 15 mins by fluorescence assay. Further details: species or system Human immunodeficiency virus 1. In outline: (§2)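 Fluorescence NC-inhibition assay following destabilisation of cTAR DNA, the complement of the HIV-1 transactivation response element, dual-labelled with Alexa488 dye and Dabcyl quencher. NC protein at 1 μM, so the lowest measurable IC50 is 0.5 μM.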

In data set [2] the test system is Human immunodeficiency virus 1. The data set can be described thus: Antiviral activity against wild-type HIV1 NL4-3 infected in human TZM-bl cells infected with supernatants from virus-infected human MT2 cells treated with compound for 48 to 72 hrs assessed as reduction in viral replication after 2 days by bright Glo-luciferase reporter gene assay based BiCycle assay. It counts as functional, organism-based. Conditions: Human immunodeficiency virus 1, NL4-3, TZM. In a few lines:
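Two-round cell assay over the full replication cycle: MT-2 T cells are infected with wild-type reference strain NL4-3 in the first round, and reporter TZM-bl cells are infected in the second round. Values are given as mean ± deviation.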
(Reporter assays use an easily measured gene product as a stand-in for the process of interest.)

Data set [3] is described as follows: Cytotoxicity against human HeLa cells assessed as reduction in cell viability. It counts as cell-based.
Data set [4] can be described thus: Selectivity index, ratio of CC50 for human HeLa cells assessed as reduction in cell viability to EC50 for wild-type HIV1 NL4-3 infected in human TZM-bl cells infected with supernatants from virus-infected human MT2 cells treated with compound for 48 to 72 hrs assessed as reduction in viral replication after 2 days by bright Glo-luciferase reporter gene assay based BiCycle assay. Conditions: read-out: Ratio CC50/EC50. Format: toxicity. In outline:
(§3)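 Selectivity index is CC50 from the respective cytotoxicity assay (HeLa or PBMC) divided by EC50 from the two-round MT-2/TZM-bl NL4-3 assay.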

The nature of data set [5]: Cytotoxicity against phytohemagglutinin and interleukin-2-stimulated human PBMC cells assessed as reduction in cell viability measured after 7 days by MTS assay. It counts as cell-based. Background: Tetrazolium dyes change colour on reduction, which living cells bring about.
Data set [6] is described as follows: Selectivity index, ratio of CC50 for human PBMC cells stimulated with phytohemagglutinin and interleukin-2 assessed as reduction in cell viability measured after 7 days by MTS assay to EC50 for wild-type HIV1 NL4-3 infected in human TZM-bl cells infected with supernatants from virus-infected human MT2 cells treated with compound for 48 to 72 hrs assessed as reduction in viral replication after 2 days by bright Glo-luciferase reporter gene assay based BiCycle assay. It counts as toxicity. Conditions: read-out: Ratio CC50/EC50. In outline: as §3

In data set [7] the test system is Human immunodeficiency virus 1. The data set is described as §1. In a few lines:
as §2

For data set [8], the target named is Human immunodeficiency virus type 1 integrase (Human immunodeficiency virus 1) (UniProt Q7ZJM1). The data set is described as follows: Inhibition of wild type recombinant HIV1 His6-tagged integrase expressed in Escherichia coli BL21 using 18 nucleotide 3'-biotin labeled DNA acceptor as substrate upto 10 uM preincubated for 1 hr followed by substrate addition and further incubated for 90 mins in presence of recombinant LEDGF/p75 by HTRF assay. Background: Time-resolved FRET reads energy transfer from a long-lived donor to a nearby acceptor.

The source made the active and inactive calls. The calls are words filed in the database; no cut-off is given here.

Results on 24 compounds are retold here after ChEMBL document CHEMBL4613292, “5,6-Dihydroxypyrimidine Scaffold to Target HIV-1 Nucleocapsid Protein” (ACS Med Chem Lett, 2020).

Human immunodeficiency virus type 1 integrase (Human immunodeficiency virus 1), sequence (Q7ZJM1 as listed by the source): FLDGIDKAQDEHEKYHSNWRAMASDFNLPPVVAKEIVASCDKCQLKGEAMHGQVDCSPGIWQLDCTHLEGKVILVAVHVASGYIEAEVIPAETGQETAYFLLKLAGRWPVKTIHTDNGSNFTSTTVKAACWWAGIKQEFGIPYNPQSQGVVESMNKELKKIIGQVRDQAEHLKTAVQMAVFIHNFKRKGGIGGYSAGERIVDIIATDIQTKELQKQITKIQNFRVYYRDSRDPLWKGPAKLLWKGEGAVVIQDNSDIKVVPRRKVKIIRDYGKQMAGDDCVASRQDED

Take `Cc1ccnc(-c2nc(O)c(O)c(C(=O)N[C@H](C)C3CCCCC3)n2)c1`: the IC50 (as a rule, the point on the concentration scale where inhibition reaches its midpoint) in data set [1] (read-out: IC50) amounted to 8 µM. Besides, in data set [2], the EC50 – broadly, the midpoint of the concentration-response curve – is 0.2 µM. Also, the CC50 (commonly the concentration giving 50% cytotoxicity) in data set [3] was 2.7 µM. In addition, the selectivity ratio in data set [4] was 13. The CC50 at 168 h in data set [5] worked out at 3.1 µM. Moreover, the selectivity ratio at 7 days in data set [6] is 16.
For `O=C(NCC1CCCCC1)c1nc(-c2ccccc2)nc(O)c1O`, the IC50 entry in data set [1] is “Not Active”.
Turning to `C[C@@H](NC(=O)c1nc(-c2ccccn2)nc(O)c1O)C1CCCCC1`, in data set [1] (read-out: IC50), the 50% inhibitory concentration (IC50) was determined as 42 µM. In data set [2], the half-maximal effective concentration (EC50) is 0.7 µM. In addition, in data set [3], the 50% cytotoxic concentration (CC50) stood at 3.2 µM. The selectivity ratio in data set [4] is 5. Moreover, the 50% cytotoxic concentration (CC50) at 168 h in data set [5] was 3 µM. For the same compound, the selectivity ratio at 7 days in data set [6] worked out at 4.
As to `Cc1ccc(-c2nc(O)c(O)c(C(=O)N[C@H](C)C3CCCCC3)n2)nc1`, the IC40 in data set [7] stood at 20 µM.
Take `C[C@@H](NC(=O)c1nc(-c2cccc(C(F)(F)F)n2)nc(O)c1O)C1CCCCC1`: the IC35 in data set [7] worked out at 20 µM.
Take `CC(Cc1nc(-c2ccc(O)c(O)c2)cs1)n1cc(Cl)cn1` (stereo not given): the IC50 in data set [1] (read-out: IC50) amounted to 110 µM.
On to `CC(Cc1ccc(O)c(O)c1)C(C)Cc1ccc(O)c(O)c1` (stereo not given) [NORDIHYDROGUAIARETIC ACID], for which the IC50 in data set [1] (read-out: IC50) amounted to 26 µM.
As to `CCNC(=O)c1nc(-c2ccccn2)nc(O)c1O`, the concentration for half-maximal inhibition (IC50) result in data set [1] was “Not Active”.
With `O=C(NCC1CCCCC1)c1nc(-c2ccncc2)nc(O)c1O`, in data set [1], the concentration for half-maximal inhibition (IC50) entry is “Not Active”.
In the case of `C[C@@H](NC(=O)c1nc(-c2ccc(C(F)(F)F)cn2)nc(O)c1O)C1CCCCC1`, in data set [1] (read-out: IC50), the IC50 stood at 23 µM.
On to `O=C(NCC1CCCCC1)c1nc(-c2cccnc2)nc(O)c1O`, for which, in data set [1], the concentration for half-maximal inhibition (IC50) entry is reported as “Not Active”.
Regarding `O=C(NC1CCCCC1)c1nc(-c2ccccn2)nc(O)c1O`, the IC50 in data set [1] (read-out: IC50) was 300 µM.
Take `CC(C)(C)c1nc(O)c(O)c(C(=O)NCC2CCCCC2)n1`: the IC50 result in data set [1] is “Not Active”.
For `O=C(NCCC1CCCCC1)c1nc(-c2ccccn2)nc(O)c1O`, the IC50 in data set [1] (read-out: IC50) amounted to 38 µM. Further, the EC50 in data set [2] stood at 2.3 µM. Also, the CC50 in data set [3] came to 4.2 µM. For the same compound, the selectivity ratio in data set [4] stood at 2. The half-maximal cytotoxic concentration (CC50) at 168 h in data set [5] worked out at 11 µM. Besides, the selectivity ratio at 7 days in data set [6] turned out to be 5.
With `CC(c1ccccc1)c1nc(O)c(O)c(C(=O)NCC2CCCCC2)n1` (stereo not given), the IC50 entry in data set [1] is reported as “Not Active”.
Consider `O=C(NCC1CCCCC1)c1nc(-c2ccccn2)nc(O)c1O`, for which the IC50 in data set [1] (read-out: IC50) amounted to 167 µM. Further, the concentration for a half-maximal effect (EC50) in data set [2] turned out to be 1.2 µM. For the same compound, the CC50 in data set [3] stood at 3.6 µM. Besides, the selectivity ratio in data set [4] came to 3. The 50% cytotoxic concentration (CC50) at 168 h in data set [5] was 2.6 µM. Moreover, the selectivity ratio at 7 days in data set [6] came to 2. Further, the inhibition entry in data set [8] was “inactive”.
Consider `Cc1cccnc1-c1nc(O)c(O)c(C(=O)N[C@H](C)C2CCCCC2)n1`, for which the half-maximal inhibitory concentration (IC50) in data set [1] (read-out: IC50) is 21 µM.
As for `C[C@H](NC(=O)c1nc(-c2ccccn2)nc(O)c1O)C1CCCCC1`, in data set [1] (read-out: IC50), the IC50 was 47 µM. Moreover, the EC50 in data set [2] was found to be 0.2 µM. In addition, the CC50 in data set [3] worked out at 0.6 µM. The selectivity ratio in data set [4] was 3. Besides, the CC50 at 168 h in data set [5] stood at 2.4 µM. In addition, the selectivity ratio at 7 days in data set [6] is 12.
As to `CN(CC1CCCCC1)C(=O)c1nc(-c2ccccn2)nc(O)c1O`, the half-inhibitory concentration (IC50) result in data set [1] is “Not Active”.
As for `C[C@@H](NC(=O)c1nc(-c2ncccc2C(F)(F)F)nc(O)c1O)C1CCCCC1`, the IC35 in data set [7] was 20 µM.
Take `Cc1cccc(-c2nc(O)c(O)c(C(=O)N[C@H](C)C3CCCCC3)n2)n1`: the half-inhibitory concentration (IC50) in data set [1] (read-out: IC50) worked out at 20 µM.
On to `O=C(NCc1ccccc1)c1nc(-c2ccccn2)nc(O)c1O`, for which the IC50 entry in data set [1] is given as “Not Active”.
For `O=C(NCC1CCCCC1)c1nc(CCc2ccccc2)nc(O)c1O`, in data set [1], the IC50 entry is reported as “Not Active”.
On to `Cc1ccnc(-c2nc(O)c(O)c(C(=O)N[C@@H](C)C3CCCCC3)n2)c1`, for which the half-inhibitory concentration (IC50) in data set [1] (read-out: IC50) was 41 µM.
